Hits are enriched below; roughly 4.1% of the tested compounds scored in any of these assays.
MEKK2 mut-MEK5: MEK5 binding signal on mutant MEKK2 PB1, primary screen, biochemical, multiplex bead flow cytometry, Alexa488-MEK5 | Alexa488-MEK5 binding to MEKK2 mutant | percent response, % at 10 µM | AID 1530, 2009 | 290,000 tested, 0.35% active; in the data active = percent response above about 24%, passing the limit was not always enough
MEKK3 PB1 HTS: modulators of MEKK3-MEK5 PB1 binding, primary screen, biochemical, wildtype MEKK3, multiplex bead flow cytometry, Alexa488-MEK5; 290,000 tested, 1.4% active; bead-based flow cytometry, Alexa488-MEK5 binding to MEKK3; actives lie on both sides; 0 = blocked by unlabeled MEK5, 100 = vehicle; binding response (% of control), % at 10 µM; AID 1529, 2009;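 active = binding response more than 3 SD above or below the average of its plate-row segment, actives on both sides; inconclusive = wells at one plate position flagged as instrument error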;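 also: Alexa488 bead fluorescence after subtracting the streptavidin-only scavenger bead signal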
Target sequence (Q99759 whole entry, looked up): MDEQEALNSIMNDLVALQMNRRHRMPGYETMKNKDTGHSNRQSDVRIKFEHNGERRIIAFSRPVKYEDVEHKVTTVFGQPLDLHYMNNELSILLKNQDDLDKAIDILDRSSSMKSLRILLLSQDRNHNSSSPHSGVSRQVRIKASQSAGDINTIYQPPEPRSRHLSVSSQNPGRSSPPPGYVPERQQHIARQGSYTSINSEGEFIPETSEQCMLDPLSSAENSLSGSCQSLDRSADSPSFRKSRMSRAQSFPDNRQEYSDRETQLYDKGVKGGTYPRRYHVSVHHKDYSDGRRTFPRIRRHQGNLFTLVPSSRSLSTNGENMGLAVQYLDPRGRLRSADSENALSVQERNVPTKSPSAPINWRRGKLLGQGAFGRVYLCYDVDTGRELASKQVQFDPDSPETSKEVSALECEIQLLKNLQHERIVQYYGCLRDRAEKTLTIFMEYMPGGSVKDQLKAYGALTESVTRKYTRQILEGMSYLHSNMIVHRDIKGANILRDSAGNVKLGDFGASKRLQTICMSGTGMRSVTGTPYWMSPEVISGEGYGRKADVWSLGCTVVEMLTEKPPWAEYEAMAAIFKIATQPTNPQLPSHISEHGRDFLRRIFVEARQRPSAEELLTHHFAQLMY
NS3 helicase inh: inhibitors of HCV NS3 helicase, primary screen, biochemical, Cy5 molecular beacon fluorescence. Hepatitis C virus NS3 helicase. NS3 helicase DNA unwinding. inhibition, % at 10.9 µM. 290,000 tested, 0.56% active. AID 1800, 2009;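 active = inhibition above the mean of all tested compounds plus 3 SD, set per campaign, cut at about 35% in these data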;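 also: 0% = DMSO wells and 100% = thioflavine S control wells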
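Assay system: hepatitis C virus NS3 helicase domain fragment enzyme. Also added: annealed dual-labelled DNA beacon duplex, ATP-started. Timing: 1 h reaction at 25 °C, ATP-initiated. Technique: Cy5 fluorescence at 0 and 60 min, beacon hairpin quenching. Evaluation: % inhibition of unwinding. Replication: one well per compound.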
MEKK2 WT-MEK5: modulators of MEK5 binding to wildtype MEKK2, primary screen, biochemical, multiplex bead flow cytometry, Alexa488-MEK5. Alexa488-MEK5 binding to MEKK2 WT; actives lie on both sides. binding response (% of control), % at 10 µM. 290,000 tested, 1.1% active. AID 1531, 2009; in the data active = binding response below about 67% or above about 130%; inconclusive = no clear call, values can overlap the other calls; inactive = in between
DNA FID counter: compounds displacing fluorescent DNA intercalator, primary screen, artefact control for HCV NS3 helicase inhibitor project, biochemical, FID fluorescence | inhibition, % at 7.9 µM | DNA fluorescent intercalator displacement | 290,000 tested, 0.17% active; in the data active = inhibition above about 37%;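 also: 0% = vehicle and 100% = reference compound; higher means more ethidium bromide displaced from hairpin DNA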
T cruzi inh: inhibitors of intracellular T. cruzi growth, primary screen, luminescence, NIH3T3 host cells; T. cruzi beta-gal in NIH3T3, 90 h; inhibition, % (concentration not given with the values); 300,000 tested, 1.4% active;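 active = mean inhibition across valid replicates above about 55%, limit read from the data; inconclusive = mean below that limit but half or more replicates reach it; inactive = mean below it, under half of replicates reach it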;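 also: signal also drops with host cell toxicity which is not excluded here; 0% = plate median of DMSO wells and 100% = zero luminescence signal; higher percent means less beta-gal luminescence so fewer parasites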
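Assay system: NIH/3T3 host cells with β-galactosidase reporter T. cruzi; input: 5,000 host fibroblasts per well; compound: single 50 nL compound addition per well in DMSO; timing: ≥90 h infection period, 3 h prior cell attachment; measured by: GalScreen β-gal luminescence, detergent lysis, 60 min; evaluation: percent inhibition of parasite-derived β-gal signal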
MEKK2wt confirm: modulators of MEK5 binding to wildtype MEKK2, confirmation, biochemical, single concentration, multiplex bead flow cytometry | Alexa488-MEK5 binding to MEKK2 WT; actives lie on both sides | shares compounds with MEKK3 PB1 HTS | binding response (% of control), % at 10 µM | 5,900 tested, 2.4% active; in the data active = binding response below about 16% or above about 210%; inactive = in between
MEKK2mut confirm: mutant MEKK2 PB1-MEK5 binding signal retest – biochemical, single concentration, multiplex bead flow cytometry, confirmation. shares compounds with MEKK3 PB1 HTS. Alexa488-MEK5 binding to MEKK2 mutant. percent response, % at 10 µM. 5,900 tested, 2% active; in the data active = percent response mostly above about 71%, no sharp cut-off; inactive = mostly below about 38%;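 also: higher means compound restores mutant binding toward wildtype level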
MEKK3-MEK5 inh: MEKK3 wild-type PB1 binding to MEK5, inhibitors, confirmation, biochemical, bead multiplex flow cytometry, single concentration, wildtype; shares compounds with MEKK3 PB1 HTS; Alexa488-MEK5 binding to MEKK3; active compounds read low; binding response (% of control), % at 10 µM; 5,900 tested, 1.8% active;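 active = binding response below 72% of control, or above a set upper limit, though filed actives all read lower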;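 also: 100% = DMSO only wells and 0% = binding blocked by excess unlabeled MEK5; lower values mean stronger disruption of MEK5 binding to MEKK3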
* marks the source's active call; other numbers are inactive results; ? = inconclusive; nt = no result shown; [ ] = another dose, or the depositor's remark.

SMILES	MEKK2 mut-MEK5	MEKK3 PB1 HTS	NS3 helicase inh	MEKK2 WT-MEK5	DNA FID counter	T cruzi inh	MEKK2wt confirm	MEKK2mut confirm	MEKK3-MEK5 inh
Cc1ccc(C(=O)N/C(=C\c2ccc(-c3ccc(Br)cc3)o2)C(=O)NCCCN(C)C)cc1	37	106	-61	187*	25	77*	181	38	104
CC(=O)c1ccc(NC(=O)Nc2ccc([N+](=O)[O-])cc2)cc1	-1	101	8	100	4	-7	nt	nt	nt
O=C(CCN1CCCC1=O)NC1CCCc2c1cnn2-c1ccc(F)cc1F (stereo unspecified)	2	101	4	100	-12	3	nt	nt	nt
COc1cccc(/C=N/NC(=O)C(=O)Nc2ccccc2OC(F)(F)C(F)F)c1	1	149*	11	111	-8	0	104	7	104
COc1ccc(-c2cc(-c3ccc(F)cc3)nc(N3CCN(C)CC3)n2)cc1	39	122	-49	201*	10	42	205	78*	117
CCN(CC)C(=S)Nc1ccc(OC)cc1	1	155*	-2	113	0	0	103	2	104
O=[N+]([O-])c1ccc(Sc2nnnn2-c2ccccc2)c(Cl)c1	0	100	-1	97	2	42	nt	nt	nt
O=C(N/N=C/c1cccc([N+](=O)[O-])c1)c1cc2ccccc2o1	-1	69*[inhibitor]	-4	91	-1	4	92	1	92
COc1cc(O)c(C(CC(=O)N2CCCC(C)C2)c2ccc(N(C)C)cc2)c(OC)c1 (stereo unspecified)	2	127	nt	158*	nt	16	103	0	101
COc1ccc(Br)cc1/C=N/NC(=O)CNC(=O)C1COc2ccccc2O1 (stereo unspecified)	2	101	-20	102	-22	2	nt	nt	nt
CCC(C)(C)NC(=O)CN(C(=O)CCC(=O)Nc1nccs1)c1cccc(C)c1	26*	105	-3	109	-39	3	104	0	102
CCOC(=O)c1cnc(-n2nc(C)cc2C)nc1NC1CCCC1	-1	100	-26	104	-28	52	nt	nt	nt
O=C(NCc1cccs1)c1cc2c(s1)CS(=O)(=O)C2	2	97	3	94	2	-14	nt	nt	nt
CCc1ccc(C2=NN(S(C)(=O)=O)C(c3cccs3)C2)cc1 (stereo unspecified)	nt	12*[inhibitor]	10	nt	-16	?	93	3	93
Cc1ccc(S(=O)(=O)Nc2ccc(NC(=O)Nc3cccc(C(F)(F)F)c3)cc2)cc1	54*	109	-5	171*	11	-3	176	36	97
O=C(COc1ccc(F)cc1)c1c(O)cc(O)cc1O	24	132*	13	115	-6	-2	104	2	101
CCN(CC)c1ccc(/C=N/NC(=O)CN2CCCc3ccccc32)cc1	-1	139*	-1	101	-11	2	96	-6	100
CC1CCCCC1NC(=O)COC(=O)c1cc(=O)c2ccccc2o1 (stereo unspecified)	0	105	-4	100	13	6	nt	nt	nt
CCOP(=O)(Nc1ccc2oc(=O)c3ccccc3c2c1)OCC	8	85	-11	81	-17	1	nt	nt	nt
NC(=S)N/N=C1\CC(n2nnn(-c3cccc(Cl)c3)c2=S)C2COC1O2 (stereo unspecified)	-5	100	6	96	-9	8	nt	nt	nt
O=C(COC(=O)CCC(=O)c1ccccc1)Nc1nnc(-c2ccccc2)o1	nt	nt	nt	nt	nt	-3	nt	nt	nt
CCCCCc1cc(=O)oc2c(C(CCN(CC)CC)c3ccc(N(C)C)cc3)c(OC)cc(OC)c12 (stereo unspecified)	23	108	nt	166*	nt	43	185	37	109
Cc1cc(C(=O)c2ccc(Cl)cc2)c(NC(=O)CCl)s1	1	135*	12	108	-2	15	101	3	103
CCC1(c2ccccc2)NC(=O)N(CC(=O)Nc2ccc(S(=O)(=O)NC3=NCCCCC3)cc2)C1=O (stereo unspecified)	nt	nt	nt	nt	nt	-15	nt	nt	nt
C=CCn1c(CNC(=O)c2ccccc2F)nnc1SCc1nc2ccccc2c(=O)[nH]1	1	104	2	97	2	4	nt	nt	nt
SMILES	MEKK2 mut-MEK5	MEKK3 PB1 HTS	NS3 helicase inh	MEKK2 WT-MEK5	DNA FID counter	T cruzi inh	MEKK2wt confirm	MEKK2mut confirm	MEKK3-MEK5 inh
Cc1cc(N=Nc2ccc(C)c(N=Nc3cc(C)c(N)cc3N)c2)c(N)cc1N	-7	67*[inhibitor]	-32	76	7	14	89	10	70*
O=C(c1cc(COc2ccc(F)c(F)c2)on1)N1CCN(C2CCCCC2)C(=O)C1	-10	97	3	98	-63	-12	nt	nt	nt
CN(C)S(=O)(=O)c1cc(NC(=O)Cn2ccsc2=N)ccc1Cl	3	104	1	102	8	-8	nt	nt	nt
COC(=O)c1ccc(N2Cc3ccccc3/C2=N\C(=O)Nc2ccccc2)cc1	0	137*	2	104	-9	-6	101	6	105
COc1ccc(/C=N/N=C/c2ccc(OC)c(OC)c2)cc1OC	-5	99	-5	98	-7	-6	nt	nt	nt
Cc1oc(-c2cc(F)cc(F)c2)nc1CN1CCN(C(=O)c2ccco2)CC1	-6	101	5	96	-41	-3	nt	nt	nt
O=C(CCN1C(=O)[C@@H]2Cc3ccccc3CN2C1=O)N[C@@H](C(=O)O)c1ccccc1	3	100	-2	101	-15	1	nt	nt	nt
Cc1nc2c3cc(F)ccc3n(Cc3ccc(F)cc3)c2s1	0	144*	3	111	-4	-66	93	-5	96
CC[C@@H](C)CN1C(=O)N[C@@H](c2ccccc2)C(C(C)=O)=C1C	-3	101	nt	96	nt	-3	nt	nt	nt
COCc1ccc(C(=O)N2CCCC(N3CCN(c4ccc(F)cc4)CC3)C2)o1 (stereo unspecified)	5	102	4	109	-28	-1	nt	nt	nt

Assay outcomes as filed in PubChem BioAssay.
